Source: ChEMBL document CHEMBL3046177, “Plant growth inhibitory activity of p-hydroxyacetophenones and tremetones from Chilean endemic Baccharis species and some analogous: a comparative study” (J Agric Food Chem, 2002)
Calls of active or inactive are those of the source. The rule behind the calls is not given here.

Experiments:
Lactuca sativa [1] = assay: Phytotoxicity against Lactuca sativa (lettuce) assessed as inhibition of seed germination after 48 hr; format: functional
Outline: (§1)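 Seeds of uniform size on Whatman No.1 filter paper in 85 mm Petri dishes, wetted with 8 or 10 mL deionized water or test solution (MeOH < 1%); controls got matching water/methanol. Sealed, incubated at 28 °C in the dark, scored at 48 h intervals; germination = 1 mm radicle extrusion. Three replicates.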

Physalis ixocarpa [2] = assay: Phytotoxicity against Physalis ixocarpa assessed as inhibition of shoot development during seeding stage after 120 hr; format: functional, organism-based; settings: for IC50: read-out: I50
Outline: (§2)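 Petri-dish seedling assay on filter paper wetted with test solution (MeOH < 1%), 28 °C in the dark. Coleoptile/hypocotyl and root lengths of all germinated seeds measured after 120 h, then plants dried to constant weight at 40 °C. Three replicates; 50% inhibitory concentrations by Probit analysis of percent inhibition versus concentration.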

Lolium multiflorum [3] = assay: Phytotoxicity against Lolium multiflorum (Italian ryegrass) assessed as inhibition of root development during seeding stage after 120 hr; format: functional, organism-based; settings: for IC50: read-out: I50; outline: as §2
Spinacia oleracea [4] = assay: Inhibition of H+ uptake in Spinacia oleracea (spinach) chloroplasts; format: functional; settings: for IC50: read-out: I50
Outline: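 Spinach thylakoids (from isolated chloroplasts, in sorbitol/tricine/MgCl2/NaCl buffer, pH 7.8) in 100 mM sorbitol, 5 mM MgCl2, 10 mM KCl, 1 mM Na+-tricine, pH 8, with 50 µM methyl viologen. Illuminated at 20 °C through 1% CuSO4 filter. H+ uptake recorded as pH rise from 8.0 to 8.1 with combination microelectrode on expanded scale.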

Physalis ixocarpa [5] = assay: Phytotoxicity against Physalis ixocarpa assessed as inhibition of seed germination after 48 hr; format: functional; outline: as §1
Lolium multiflorum [6] = assay: Phytotoxicity against Lolium multiflorum (Italian ryegrass) assessed as inhibition of seed germination after 48 hr; format: functional; outline: as §1
Trifolium pratense [7] = assay: Phytotoxicity against Trifolium pratense (red clover) assessed as inhibition of root development during seeding stage after 120 hr; format: functional, organism-based; settings: for IC50: read-out: I50; outline: as §2
Trifolium pratense [8] = assay: Phytotoxicity against Trifolium pratense (red clover) assessed as inhibition of shoot development during seeding stage after 120 hr; format: functional, organism-based; settings: for IC50: read-out: I50; outline: as §2
Trifolium pratense [9] = assay: Phytotoxicity against Trifolium pratense (red clover) assessed as inhibition of seed germination after 48 hr; format: functional; outline: as §1
Lactuca sativa [10] = assay: Phytotoxicity against Lactuca sativa (lettuce) assessed as inhibition of shoot development during seeding stage after 120 hr; format: functional, organism-based; settings: for IC50: read-out: I50; outline: as §2
Lolium multiflorum [11] = assay: Phytotoxicity against Lolium multiflorum (Italian ryegrass) assessed as inhibition of seed respiration during germination after 72 hr; format: functional, organism-based; settings: read-out: I50
Outline: (§3)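 Oxygen uptake of germinating seeds measured polarographically with a Clark-type electrode at 25 °C in a nonilluminated cell over 5 and 10 min, at several compound concentrations. Expressed as percent of control (100%). Three experiments; RI50 from Probit analysis.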

[12] = Antioxidant activity assessed as inhibition of bleaching of water soluble crocin measured every 5 min by spectrophotometric analysis; format: functional
Outline: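 Aqueous mixture of 10 µM crocin, 1 mM t-BuOOH and 0.5 M t-BuOH with serial dilutions of test compound, placed under UV254 light; crocin bleaching (absorbance decrease) and fluorescence emission at 440 and 470 nm followed every 5 min. Three experiments, mean ± SEM.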

Physalis ixocarpa [13] = assay: Phytotoxicity against Physalis ixocarpa assessed as inhibition of root development during seeding stage after 120 hr; format: functional, organism-based; settings: for IC50: read-out: I50; outline: as §2
Lactuca sativa [14] = assay: Phytotoxicity against Lactuca sativa (lettuce) assessed as inhibition of root development during seeding stage after 120 hr; format: functional, organism-based; settings: for IC50: read-out: I50; outline: as §2
Phaseolus vulgaris = assay: Inhibition of mitochondrial respiration in Phaseolus vulgaris root mitochondria assessed as reduction of oxygen uptake; format: functional; settings: read-out: I50
Outline: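 Mitochondria from roots of 72 h dark-grown (28 °C) bean seedlings, Percoll-gradient purified, 0.3-0.5 mg protein (Bradford) per run; integrity checked with HCN. Compounds in 0.5% methanol added after a constant state 3 rate with […] was reached. O2 uptake by Clark electrode; control is mitochondria with 0.5% MeOH. Three experiments; I50 by Probit.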

[15] = test system: Radical scavenging activity; assay: Antioxidant activity assessed as DPPH free radical scavenging activity after 30 min by TLC autographic assay; format: functional; settings: in the assay text read “spectrophotometric assay” for “TLC autographic assay”; read-out: I50
Physalis ixocarpa [16] = assay: Phytotoxicity against Physalis ixocarpa assessed as inhibition of seed respiration during germination after 72 hr; format: functional, organism-based; settings: read-out: I50; outline: as §3
Spinacia oleracea [17] = assay: Inhibition of ATP synthesis in Spinacia oleracea (spinach) chloroplasts; format: functional
Outline: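 Spinach thylakoids in 100 mM sorbitol, 5 mM MgCl2, 10 mM KCl, 1 mM Na+-tricine, pH 8, with 50 µM methyl viologen as Hill-reaction electron acceptor. Illuminated at 20 °C through 1% CuSO4 filter. ATP synthesis measured titrimetrically.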

Lolium multiflorum [18] = assay: Phytotoxicity against Lolium multiflorum (Italian ryegrass) assessed as inhibition of shoot development during seeding stage after 120 hr; format: functional, organism-based; settings: for IC50: read-out: I50; outline: as §2
Lactuca sativa [19] = assay: Phytotoxicity against Lactuca sativa (lettuce) assessed as inhibition of seed respiration during germination after 72 hr; format: functional, organism-based; settings: read-out: I50; outline: as §3
Trifolium pratense [20] = assay: Phytotoxicity against Trifolium pratense (red clover) assessed as inhibition of seed respiration during germination after 72 hr; format: functional, organism-based; settings: read-out: I50; outline: as §3
Lolium multiflorum [21] = assay: Phytotoxicity against Lolium multiflorum (Italian ryegrass) assessed as inhibition of seed respiration during germination after 24 hr; format: functional, organism-based; outline: as §3
Trifolium pratense [22] = assay: Phytotoxicity against Trifolium pratense (red clover) assessed as inhibition of seed respiration during germination after 24 hr; format: functional, organism-based; outline: as §3
Physalis ixocarpa [23] = assay: Phytotoxicity against Physalis ixocarpa assessed as inhibition of seed respiration during germination after 24 hr; format: functional, organism-based; outline: as §3
Lactuca sativa [24] = assay: Phytotoxicity against Lactuca sativa (lettuce) assessed as inhibition of seed respiration during germination after 24 hr; format: functional, organism-based; outline: as §3
Trifolium pratense [25] = assay: Increase of root development during seeding stage in Trifolium pratense (red clover) at 50 to 300 uM after 120 hr; format: functional, organism-based; outline: as §2
Lactuca sativa [26] = assay: Increase of root development during seeding stage in Lactuca sativa (lettuce) at 50 to 300 uM after 120 hr; format: functional, organism-based; outline: as §2
Trifolium pratense [27] = assay: Increase of shoot development during seeding stage in Trifolium pratense (red clover) at 200 uM after 120 hr; format: functional, organism-based; outline: as §2
[28] = test system: Lolium multiflorum (ryegrass); assay: Phytotoxicity against Lolium multiflorum (ryegrass) assessed as inhibition of seed germination at 500 uM after 48 hr
Physalis ixocarpa [29] = assay: Increase of shoot development during seeding stage in Physalis ixocarpa up to 50 uM after 120 hr; format: functional, organism-based; outline: as §2
Lolium multiflorum [30] = assay: Phytotoxicity against Lolium multiflorum (Italian ryegrass) assessed as inhibition of seed germination at 500 uM after 48 hr; format: functional; outline: as §1

IC50 (Spinacia oleracea [4]) | SMILES | GI50 (Lactuca sativa [1]) | IC50 (Physalis ixocarpa [2]) | IC50 (Lolium multiflorum [3]) | inhibition (Spinacia oleracea [4]) | GI50 (Physalis ixocarpa [5]) | GI50 (Lolium multiflorum [6]) | IC50 (Trifolium pratense [7]) | IC50 (Trifolium pratense [8]) | GI50 (Trifolium pratense [9]) | IC50 (Lactuca sativa [10]) | IC50 (Lolium multiflorum [11]) | IC50 (Physalis ixocarpa [13]) | IC50 (Lactuca sativa [14]) | inhibition (Spinacia oleracea [17]) | IC50 (Lolium multiflorum [18]) | I50 (Lolium multiflorum [21]) | I50 (Trifolium pratense [22]) | I50 (Physalis ixocarpa [23]) | I50 (Lactuca sativa [24]) | further results
20.4 µM | C=C(C)[C@H]1Cc2c(ccc(C(C)=O)c2O)O1 [4-HYDROXY TREMETONE] | 21 µM | 15.2 µM | 22.3 µM | Dose-dependent effect | 16.6 µM | 25.5 µM | 46.3 µM | 47.6 µM | 17.8 µM | 19 µM | 39 µM | 12.7 µM | 16.7 µM | Dose-dependent effect | 26.2 µM |  |  |  |  | inhibition [12]: Active; IC50 (Phaseolus vulgaris): 45 µM; IC50 [15]: 53.2 µM; IC50 (Physalis ixocarpa [16]): 28.7 µM; IC50 (Lactuca sativa [19]): 27 µM; IC50 (Trifolium pratense [20]): 22 µM
74.5 µM | CC(=O)c1ccc(O)cc1 [4-HYDROXYACETOPHENONE] | 45.3 µM | 10.8 µM | 19 µM | Dose-dependent effect | 15 µM | 14.4 µM | 29.5 µM | 34.4 µM | 28.5 µM | 48.5 µM | 41 µM | 10.8 µM | 45.5 µM | Dose-dependent effect | 17.1 µM |  |  |  |  | inhibition [12]: Active; IC50 (Phaseolus vulgaris): 121 µM; IC50 (Physalis ixocarpa [16]): 52.9 µM; IC50 (Lactuca sativa [19]): 43 µM; IC50 (Trifolium pratense [20]): 53 µM
65.7 µM | COc1ccc(C(C)=O)cc1 [P-METHOXY-ACETOPHENONE] | 51.2 µM | 20.1 µM | 18.9 µM | Dose-dependent effect | 23.5 µM | 18.1 µM | 126 µM | 120 µM | 126 µM | 49.5 µM | 40 µM | 20.5 µM | 44.3 µM | Dose-dependent effect | 17.9 µM |  |  |  |  | IC50 (Phaseolus vulgaris): 152 µM; IC50 (Physalis ixocarpa [16]): 54.6 µM; IC50 (Lactuca sativa [19]): 55.9 µM; IC50 (Trifolium pratense [20]): 57.6 µM
70.7 µM | C=C(C)[C@H]1Cc2cc(C(C)=O)ccc2O1 [TREMETONE] | 45 µM | 7.7 µM | 36.1 µM | Dose-dependent effect | 31.8 µM | 37.5 µM | 34.9 µM | 35.5 µM | 35.5 µM | 45 µM |  | 18.6 µM | 44.2 µM | Dose-dependent effect | 35 µM | inactive | inactive | inactive | inactive | inhibition [12]: Active

Second part, the compound before the results:

SMILES | IC50 (Spinacia oleracea [4]) | GI50 (Lactuca sativa [1]) | IC50 (Physalis ixocarpa [2]) | IC50 (Lolium multiflorum [3]) | inhibition (Spinacia oleracea [4]) | GI50 (Physalis ixocarpa [5]) | GI50 (Lolium multiflorum [6]) | IC50 (Trifolium pratense [7]) | IC50 (Trifolium pratense [8]) | GI50 (Trifolium pratense [9]) | IC50 (Lactuca sativa [10]) | IC50 (Lolium multiflorum [11]) | IC50 (Physalis ixocarpa [13]) | IC50 (Lactuca sativa [14]) | inhibition (Spinacia oleracea [17]) | IC50 (Lolium multiflorum [18]) | I50 (Lolium multiflorum [21]) | I50 (Trifolium pratense [22]) | I50 (Physalis ixocarpa [23]) | I50 (Lactuca sativa [24]) | further results
CC(=O)c1ccc(Br)cc1 |  | inactive |  |  |  | inactive | inactive |  |  | inactive |  |  |  |  |  |  | inactive | inactive | inactive | inactive | I50 (Physalis ixocarpa [2]): inactive; Activity (Trifolium pratense [25]): Active; I50 (Lolium multiflorum [3]): inactive; Activity (Lactuca sativa [26]): Active; Activity (Trifolium pratense [27]): Active; I50 (Trifolium pratense [7]): inactive; I50 (Trifolium pratense [8]): inactive; inhibition at 500 µM [28]: 30%; I50 (Lactuca sativa [10]): inactive; I50 (Physalis ixocarpa [13]): inactive; Activity (Physalis ixocarpa [29]): Active; I50 (Lactuca sativa [14]): inactive; inhibition at 500 µM (Lolium multiflorum [30]): 30%; I50 (Lolium multiflorum [18]): inactive
CC(=O)c1ccccc1 [ACETOPHENONE] |  | 47 µM |  | 128 µM |  | inactive | 128 µM | 134 µM | 137 µM | 137 µM | 49.5 µM |  |  | 45.7 µM |  | 126 µM | inactive | inactive | inactive | inactive | I50 (Physalis ixocarpa [2]): inactive; inhibition at 500 µM [28]: 30%; I50 (Physalis ixocarpa [13]): inactive; inhibition at 500 µM (Lolium multiflorum [30]): 30%
CC(=O)c1ccc2c(c1)C[C@H](C(C)C)O2 [10,11-DIHYDRO TREMETONE] |  | 25.9 µM | 20.1 µM | 31.9 µM |  | 24.7 µM | 31.5 µM | 28.6 µM | 23.2 µM | 27.9 µM | 17.3 µM |  | 19.1 µM | 17.4 µM |  | 29.3 µM | inactive | inactive | inactive | inactive | 
O=C1C(O)=C(O)C(=O)C(O)=C1O [TETROQUINONE] |  |  |  |  |  |  |  |  |  |  |  |  |  |  |  |  |  |  |  |  | IC50 [15]: 9.37 µM
